From ChEMBL document CHEMBL1125205, “Phosphorus-containing inhibitors of HMG-CoA reductase. 2. Synthesis and biological activities of a series of substituted pyridines containing a hydroxyphosphinyl moiety” (J Med Chem, 1991)

System: Rattus norvegicus
Test: The compound was tested in vivo for inhibition of Cholesterol Biosynthesis from [14C]- acetate in rat after intravenous administration.
Type: functional
Conditions: not given
In short: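 Male Sprague-Dawley rats (200-300 g) were kept on a reverse light cycle. Salt forms were given iv into the tail vein in saline, 5 min before ip sodium [1-14C]acetate (25 µCi/100 g), dosed 2 h before mid-dark. Blood was taken 2 h after mid-dark. Read-out: 14C nonsaponifiable plasma lipid per mL versus controls, 4-5 rats/group. ED50 from log dose regressions, mean of ≥2 experiments.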

SMILES	ED50 [mg/kg]
CC[C@H](C)C(=O)O[C@@H]1C[C@@H](C)C=C2C=C[C@H](C)[C@H](CC[C@@H](O)C[C@H](O)CC(=O)[O-])C21.[Na+] (stereo partly specified)	0.033
CC[C@H](C)C(=O)O[C@H]1C[C@H](O)C=C2C=C[C@H](C)[C@H](CC[C@@H](O)C[C@@H](O)CC(=O)[O-])[C@H]21.[Na+] [PRAVASTATIN SODIUM]	0.053

System: Rattus norvegicus
Test: The compound was tested in vivo for inhibition of Cholesterol Biosynthesis from [14C]- acetate in rat after peroral administration.
Type: functional
Conditions: po

SMILES	ED50 [mg/kg]
CC[C@H](C)C(=O)O[C@@H]1C[C@@H](C)C=C2C=C[C@H](C)[C@H](CC[C@@H](O)C[C@H](O)CC(=O)[O-])C21.[Na+] (stereo partly specified)	0.4
CCc1c(-c2ccccc2)nc(C(C)C)c(C#CP(=O)([O-])C[C@H](O)CC(=O)[O-])c1-c1ccc(F)cc1.[Na+].[Na+]	4.5
CC[C@H](C)C(=O)O[C@H]1C[C@H](O)C=C2C=C[C@H](C)[C@H](CC[C@@H](O)C[C@@H](O)CC(=O)[O-])[C@H]21.[Na+] [PRAVASTATIN SODIUM]	0.75

System: not listed separately
Test: It is the ratio of I50 fibroblasts to that of I50 hepatocytes.
Type: functional, Hepatocyte
Conditions: not given
In short: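 Selectivity is the ratio of I50 in human skin fibroblasts to I50 in freshly isolated rat hepatocytes. Each I50 came from [14C]acetate incorporation into cholesterol, measured as percent inhibition versus controls from composite dose-response data.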

SMILES	Selectivity
CCc1c(-c2ccccc2)nc(C(C)C)c(C#CP(=O)([O-])C[C@H](O)CC(=O)[O-])c1-c1ccc(F)cc1.[Na+].[Na+]	13
CC[C@H](C)C(=O)O[C@H]1C[C@H](O)C=C2C=C[C@H](C)[C@H](CC[C@@H](O)C[C@@H](O)CC(=O)[O-])[C@H]21.[Na+] [PRAVASTATIN SODIUM]	31

Species: Rattus norvegicus
Test: The compound was tested for inhibition of Cholesterol synthesis from [14C]- Acetate in hepatocytes of rats.
Type: functional
Conditions: Hepatocyte, read-out: I 50
In short: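 Rat hepatocytes were freshly isolated by collagenase perfusion, 70-90% viable. Cells were suspended at 5 × 10^6 per 2.0 mL in Tris pH 7.4 incubation medium with cofactors; DMSO was ≤1.0% final. Incubation was with [14C]acetate (2 µCi/mL) for 2.0 h at 37 °C. Lipids were extracted by Bligh-Dyer and the percent of label in the cholesterol peak was compared with controls. I50 from composite curves of two or more studies.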

SMILES	IC50 [nM]
CCc1c(-c2ccccc2)nc(C(C)C)c(C#CP(=O)([O-])C[C@H](O)CC(=O)[O-])c1-c1ccc(F)cc1.[Na+].[Na+]	519

Same assay, conditions: Hepatocyte, read-out: I50

SMILES	IC50 [nM]
CC[C@H](C)C(=O)O[C@@H]1C[C@@H](C)C=C2C=C[C@H](C)[C@H](CC[C@@H](O)C[C@H](O)CC(=O)[O-])C21.[Na+] (stereo partly specified)	146

Target: T1, 3-hydroxy-3-methylglutaryl-coenzyme A reductase (Rattus norvegicus, UniProt P51639)
T1 sequence (P51639 whole entry): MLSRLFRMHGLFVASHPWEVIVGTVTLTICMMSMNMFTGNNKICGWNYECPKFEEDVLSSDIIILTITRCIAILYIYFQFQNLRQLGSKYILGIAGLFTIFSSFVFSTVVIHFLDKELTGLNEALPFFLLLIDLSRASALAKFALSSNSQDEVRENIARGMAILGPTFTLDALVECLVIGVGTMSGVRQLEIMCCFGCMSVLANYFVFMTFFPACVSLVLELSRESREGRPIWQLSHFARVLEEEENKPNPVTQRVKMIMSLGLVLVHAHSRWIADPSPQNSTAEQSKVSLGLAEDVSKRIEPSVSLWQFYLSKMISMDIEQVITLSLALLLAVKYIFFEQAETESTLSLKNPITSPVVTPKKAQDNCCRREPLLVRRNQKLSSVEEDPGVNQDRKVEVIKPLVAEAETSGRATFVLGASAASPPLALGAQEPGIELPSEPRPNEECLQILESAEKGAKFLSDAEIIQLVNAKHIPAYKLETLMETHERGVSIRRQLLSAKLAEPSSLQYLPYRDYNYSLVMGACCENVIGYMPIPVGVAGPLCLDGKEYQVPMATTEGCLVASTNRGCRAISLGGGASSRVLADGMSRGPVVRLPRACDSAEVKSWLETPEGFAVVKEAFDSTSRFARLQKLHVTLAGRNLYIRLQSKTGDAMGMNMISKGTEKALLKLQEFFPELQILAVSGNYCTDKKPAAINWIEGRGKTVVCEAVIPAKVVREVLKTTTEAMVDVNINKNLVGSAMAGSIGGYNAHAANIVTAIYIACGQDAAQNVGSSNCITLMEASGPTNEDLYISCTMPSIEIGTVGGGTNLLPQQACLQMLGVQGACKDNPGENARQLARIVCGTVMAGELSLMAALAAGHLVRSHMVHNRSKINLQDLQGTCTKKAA
Test: In vitro for inhibition of rat HMG-CoA reductase.
Conditions: read-out: I50
In short: (§1)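 Enzyme source: hepatic microsomes from cholestyramine-fed Sprague-Dawley rats. Final assay conditions: 0.04 M potassium phosphate pH 7.2, KCl, sucrose, EDTA, 10 mM DTT, 1% DMSO, 50-200 µg microsomal protein. Microsomes were preincubated with 2.7 mM NADPH for 15 min at 37 °C, then with compound for 15 min. 100 µM 14C-[D,L]-HMG-CoA was then added for 20 min at 37 °C. Read-out: 14C-mevalonate, corrected by 3H-mevalonate recovery. I50 taken from composite dose-response regressions, 2-5 experiments.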

SMILES	IC50 [nM]
Cc1c(-c2ccccc2)nc(C(C)C)c(CCP(=O)(O)C[C@H](O)CC(=O)O)c1-c1ccc(F)cc1	9.2
CCc1nc(-c2ccccc2)c(C)c(-c2ccc(F)cc2)c1CCP(=O)(O)C[C@H](O)CC(=O)O	79.8
CC(C)c1cc(-c2ccccc2)nc(-c2ccc(F)cc2)c1C#CP(=O)(O)C[C@H](O)CC(=O)O	420
CC(C)c1nc(-c2cccc3c2OCO3)cc(-c2ccc(F)cc2)c1C#CP(=O)(O)C[C@H](O)CC(=O)O	84.6
CC(C)c1nc(C(c2ccccc2)c2ccccc2)cc(-c2ccc(F)cc2)c1C#CP(=O)(O)C[C@H](O)CC(=O)O	14.9
CC(C)c1nc2c(c(-c3ccc(F)cc3)c1/C=C/P(=O)(O)C[C@H](O)CC(=O)O)CCCc1ccccc1-2	1.3
CC(C)c1nc2c(c(-c3ccc(F)cc3)c1C#CP(=O)(O)C[C@H](O)CC(=O)O)Cc1ccccc1-2	75.6
CC(C)c1nc(-c2ccccc2)c(F)c(-c2ccc(F)cc2)c1C#CP(=O)(O)C[C@H](O)CC(=O)O	44.9
Cc1c(-c2ccccc2)nc(C2CC2)c(C#CP(=O)(O)C[C@H](O)CC(=O)O)c1-c1ccc(F)cc1	4.6
CCc1nc(-c2ccccc2)c(C)c(-c2ccc(F)cc2)c1C#CP(=O)(O)C[C@H](O)CC(=O)O	110
CC(C)c1nc(C(C)(C)C)cc(-c2ccc(F)cc2)c1/C=C/P(=O)(O)C[C@H](O)CC(=O)O	3.2
CC(C)c1nc(-c2ccccc2)cc(-c2ccc(F)cc2)c1CCP(=O)(O)C[C@H](O)CC(=O)O	181
Cc1cc(F)ccc1-c1cc(-c2ccccc2)nc(C(C)C)c1CCP(=O)(O)C[C@H](O)CC(=O)O	115
CC(C)c1nc(-c2cccc3ccccc23)cc(-c2ccc(F)cc2)c1C#CP(=O)(O)C[C@H](O)CC(=O)O	28.7
CCc1c(-c2ccccc2)nc(C(C)C)c(C#CP(=O)([O-])C[C@H](O)CC(=O)[O-])c1-c1ccc(F)cc1.[Na+].[Na+]	5.6
CC(C)c1nc(-c2ccccc2)c(-c2ccccc2)c(-c2ccc(F)cc2)c1C#CP(=O)(O)C[C@H](O)CC(=O)O	15.6

Results, then the compound that gave them:

IC50 [nM]	SMILES
18.6	CC(C)c1nc2c(c(-c3ccc(F)cc3)c1CCP(=O)(O)C[C@H](O)CC(=O)O)CCCc1ccccc1-2
52.5	CC(C)c1nc2c(c(-c3ccc(F)cc3)c1C#CP(=O)(O)C[C@H](O)CC(=O)O)CCc1ccccc1-2
17.2	CC(C)c1nc(C(C)(C)C)cc(-c2ccc(F)cc2)c1CCP(=O)(O)C[C@H](O)CC(=O)O
235	Cc1nc(-c2ccccc2)c(C)c(-c2ccc(F)cc2)c1CCP(=O)(O)C[C@H](O)CC(=O)O
8.9	CC(C)c1nc(-c2cc(F)c(F)c(F)c2F)cc(-c2ccc(F)cc2)c1C#CP(=O)(O)C[C@H](O)CC(=O)O
2.5	Cc1c(-c2ccccc2)nc(C2CC2)c(/C=C/P(=O)(O)C[C@H](O)CC(=O)O)c1-c1ccc(F)cc1
43.8	CC(C)c1nc(C23CC4CC(CC(C4)C2)C3)cc(-c2ccc(F)cc2)c1C#CP(=O)(O)C[C@H](O)CC(=O)O
19.1	CCc1c(-c2ccccc2)nc(C(C)C)c(CCP(=O)(O)C[C@H](O)CC(=O)O)c1-c1ccc(F)cc1

Target: T1, 3-hydroxy-3-methylglutaryl-coenzyme A reductase
Test: The compound was tested in vitro for inhibition of rat hepatic HMG-CoA reductase.
Type: functional
Conditions: read-out: I50
In short: as §1

IC50 [nM]	SMILES
24	CC[C@H](C)C(=O)O[C@H]1C[C@H](O)C=C2C=C[C@H](C)[C@H](CC[C@@H](O)C[C@@H](O)CC(=O)[O-])[C@H]21.[Na+] [PRAVASTATIN SODIUM]

Species: Homo sapiens
Test: The compound was tested for inhibition of Cholesterol synthesis from [14C]- Acetate in human skin fibroblasts
Type: functional
Conditions: read-out: I 50
In short: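 Human skin fibroblasts (passage 7-27) were plated at 5 × 10^5 cells/well and cultured 18 h. Sterol synthesis was induced by 24 h in serum-free MEM with 1.0% fatty acid-free BSA. Cells were preincubated with compound for 30 min (DMSO ≤1.0%), then given sodium [1-14C]acetate at 2.0 µCi/mL for 4 h. Label in the extracted cholesterol peak was compared with controls. I50 from composite curves of ≥2 experiments.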

SMILES	IC50 [nM]
CCc1c(-c2ccccc2)nc(C(C)C)c(C#CP(=O)([O-])C[C@H](O)CC(=O)[O-])c1-c1ccc(F)cc1.[Na+].[Na+]	6750

Same assay, conditions: read-out: I50

SMILES	IC50 [nM]
CC[C@H](C)C(=O)O[C@@H]1C[C@@H](C)C=C2C=C[C@H](C)[C@H](CC[C@@H](O)C[C@H](O)CC(=O)[O-])C21.[Na+] (stereo partly specified)	18.8
